Measurements: ChEMBL document CHEMBL3526139, “Clinical pharmacokinetics, metabolism, and drug-drug interaction of carfilzomib” (Drug Metab Dispos, 2013)

Experiments:
CYP3A [1] = molecular target: T1, CYP3A (Homo sapiens, UniProt P08684+P20815+P24462+Q9HB55); assay: Inhibition of CYP3A in human liver microsomes assessed as substrate metabolite formation using midazolam as substrate measured after 5 mins by LC-MS/MS analysis; format: ADME; conditions: probe midazolam
Method in brief: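 Pooled HLM from 16 donors were incubated at 37°C in duplicate with carfilzomib 0.01–10 µM and probe substrate at about its Km. Substrates were phenacetin, amodiaquine, diclofenac, S-mephenytoin, dextromethorphan, testosterone and midazolam. Protein was 0.1 mg/mL, or 0.05 mg/mL with midazolam. Reactions ran 5 min without preincubation, then were quenched with acetonitrile. Metabolites were measured by LC-MS/MS relative to 0.5% acetonitrile controls.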

CYP3A [2] = molecular target: T1, CYP3A; assay: Inhibition of CYP3A in human liver microsomes assessed as substrate metabolite formation using testosterone as substrate preincubated with microsomes for 30 mins prior to substrate addition measured after 5 mins by LC-MS/MS analysis; format: ADME; conditions: probe testosterone
Method in brief: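 HLM (16-donor pool) were preincubated 30 min with carfilzomib 0.01–10 µM before addition of midazolam or testosterone at about Km. Metabolite formation was measured by LC-MS/MS after 5 min, in duplicate, relative to 0.5% acetonitrile controls.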

Plasma [3] = assay: Drug metabolism in plasma of iv dosed human patient with relapsed and refractory hematological malignancies assessed as morpholino-hPhe metabolite formation administered on days 1, 2, 8, 9, 15 and 16 of 28-day cycle over 2 to 10 mins by LC-MS/MS analysis; format: ADME, organism-based; conditions: in vivo
[4] = Plasma protein binding in iv dosed human multiple myeloma patient at 15 mg/m'2 in first cycle and escalated to 20 mg/m'2 thereafter administered on days 1, 2, 8, 9, 15 and 16 of 28-day cycle over 2 to 10 mins by LC-MS/MS analysis; format: ADME, organism-based; conditions: read-out: PPB (converted)
Method in brief: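 Plasma taken at end of administration and 5 min after, on Days 1 and 15 of Cycle 1 and Day 15 of Cycle 2, was dialyzed 6 h at 37°C against pH 7.4 sodium phosphate buffer by rapid equilibrium dialysis. Samples were matrix-matched, extracted by acetonitrile precipitation and quantified by LC-MS/MS.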

[5] = Plasma clearance in human patient with relapsed solid tumor at 20 mg/m'2, iv administered on days 1, 2, 8, 9, 15 and 16 of 28-day cycle over 2 to 10 mins measured on day 16 of cycle 1 by LC-MS/MS analysis; format: ADME, organism-based
Method in brief: (§1)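 Patients with relapsed solid tumors (n=3) received carfilzomib IV at 20 mg/m2. Plasma was sampled on Days 1 and 16 of Cycle 1 before dosing, at end of administration, and at 5, 15, 30 min and 1, 2, 4 h after. Samples underwent solid phase extraction and LC-MS/MS with d10-carfilzomib internal standard over 0.100–200 ng/mL. Parameters were derived noncompartmentally (constant IV infusion model) from actual elapsed time from infusion start.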

[6] = Half life in human patient with relapsed solid tumor at 20 mg/m'2, iv administered on days 1, 2, 8, 9, 15 and 16 of 28-day cycle over 2 to 10 mins measured on day 1 of cycle 1 by LC-MS/MS analysis; format: ADME, organism-based; conditions: in vivo; method in brief: as §1
[7] = Cmax in human patient with relapsed solid tumor at 20 mg/m'2, iv administered on days 1, 2, 8, 9 15 and 16 of 28-day cycle over 2 to 10 mins measured on day 1 of cycle 1 by LC-MS/MS analysis; format: ADME, organism-based; parameters: route intravenous; conditions: in vivo; method in brief: as §1
Plasma [8] = assay: Drug metabolism in plasma of iv dosed human patient with relapsed and refractory hematological malignancies assessed as morpholino-hPhe-Leu-Phe-Leu-diol metabolite formation administered on days 1, 2, 8, 9, 15 and 16 of 28-day cycle over 2 to 10 mins by LC-MS/MS analysis; format: ADME, organism-based; conditions: in vivo
Plasma [9] = assay: Drug metabolism in plasma of iv dosed human patient with relapsed and refractory hematological malignancies assessed as morpholino-hPhe-Leu metabolite formation administered on days 1, 2, 8, 9, 15 and 16 of 28-day cycle over 2 to 10 mins by LC-MS/MS analysis; format: ADME, organism-based; conditions: in vivo
CYP3A [10] = assay: Decrease in CYP3A gene expression in human hepatocytes at 2.5 uM after 3 days by qPCR analysis; format: ADME, cell-based, Hepatocyte
Method in brief: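 Hepatocytes were treated 3 days with carfilzomib (0.1–2.5 µM) or 0.08% DMSO, renewed daily. CYP3A mRNA was measured in 3 donors and CYP1A2 mRNA in one additional donor, both by qPCR. Values are triplicate means relative to DMSO.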

Cytochrome P450 3A = Cytochrome P450 3A (Homo sapiens, UniProt P08684+P20815+Q9HB55+P24462); assay: Decrease in CYP3A activity in human hepatocytes assessed as 6-betahydroxytestosterone formation using testosterone as substrate incubated for 3 days prior to substrate challenge for 30 mins by LC-MS/MS analysis; format: ADME, cell-based, Hepatocyte; conditions: 0.5 h
Method in brief: (§2)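 Hepatocytes from 3 donors were plated on collagen I and cultured 2 days, then treated 3 days with carfilzomib (0.1–2.5 µM), 0.08% DMSO, rifampicin 20 µM or β-naphthoflavone 20 µM, renewed daily. Cells were then incubated in serum-free medium in triplicate with testosterone 200 µM (CYP3A, 30 min, 6β-hydroxytestosterone) or phenacetin 100 µM (CYP1A2, 60 min, acetaminophenol). Products were measured by LC-MS/MS and expressed relative to DMSO.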

Cytochrome P450 1A2 = molecular target: T2, Cytochrome P450 1A2 (Homo sapiens, UniProt P05177); assay: Decrease in CYP1A2 activity in human hepatocytes assessed as acetaminophenol formation using phenacetin as substrate at 2.5 uM incubated for 3 days prior to substrate challenge for 60 mins by LC-MS/MS analysis; format: ADME, cell-based, Hepatocyte; conditions: 1 h; method in brief: as §2
T2 sequence (P05177 whole entry): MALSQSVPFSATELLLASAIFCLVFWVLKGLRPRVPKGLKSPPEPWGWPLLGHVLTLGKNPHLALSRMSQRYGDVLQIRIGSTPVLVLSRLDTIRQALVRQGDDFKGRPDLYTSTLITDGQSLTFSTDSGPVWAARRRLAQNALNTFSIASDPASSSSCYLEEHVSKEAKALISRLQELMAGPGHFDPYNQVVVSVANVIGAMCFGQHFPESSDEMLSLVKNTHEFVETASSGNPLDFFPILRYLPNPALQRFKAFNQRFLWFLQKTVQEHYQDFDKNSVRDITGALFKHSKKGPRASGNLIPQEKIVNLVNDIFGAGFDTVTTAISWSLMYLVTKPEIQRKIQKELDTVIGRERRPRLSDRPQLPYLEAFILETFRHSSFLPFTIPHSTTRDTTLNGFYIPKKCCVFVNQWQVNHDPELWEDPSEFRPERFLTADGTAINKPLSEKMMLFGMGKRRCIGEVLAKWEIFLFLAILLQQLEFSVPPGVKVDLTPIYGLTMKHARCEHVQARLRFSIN

CC(C)C[C@H](NC(=O)[C@H](CCc1ccccc1)NC(=O)CN1CCOCC1)C(=O)N[C@@H](Cc1ccccc1)C(=O)N[C@@H](CC(C)C)C(=O)[C@@]1(C)CO1 [CARFILZOMIB]
IC50 at 5 min (CYP3A [1]): 1700 nM | IC50 at 5 min (CYP3A [2]): > 970 nM | Drug metabolism (Plasma [3]): metabolite_detected | fraction unbound [4]: 0.024 | clearance [5]: 2270 mL/min | half-life [6]: 1 h | Cmax [7]: 2760 ng/mL | Drug metabolism (Plasma [8]): metabolite_detected | Drug metabolism (Plasma [9]): metabolite_detected | inhibition at 72 h, 2.5 µM (CYP3A [10]): > 95% | inhibition (INH) (Cytochrome P450 3A): Dose-dependent effect | inhibition (INH) (Cytochrome P450 1A2): Dose-dependent effect
